Test results taken from ChEMBL document CHEMBL1649352, “Catechin derivatives from Parapiptadenia rigida with in vitro wound-healing properties” (J Nat Prod, 2010).
Active and inactive are the calls of the source. The calls are words filed in the database; no cut-off is given here.

How the values were obtained:
[1] = molecular target: Mitogen-activated protein kinase 14 (Homo sapiens, UniProt Q16539); assay: Inhibition of p38alpha after 1 hr by ELISA
NIH3T3 [2] = assay: Antimigratory activity against Swiss albino mouse 3T3 cells assessed as increase of cell numbers at 1 to 20 uM after 12 hrs by scratch-wound assay; assay type: functional, cell-based
Summary of the method: (§1)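 Swiss 3T3 albino mouse fibroblasts, cultured in DMEM with 10% FCS and penicillin/streptomycin at 37 °C, 5% CO2. A scratch wound was made in the confluent monolayer. Compounds were tested at 1, 10 and 20 µM. PDGF 2 ng/mL served as positive control and a DMSO-only well as reference. The % increase in cells migrating and proliferating into the wounded area was read after 12 h. At least triplicate runs, mean ± SEM.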

Jurkat [3] = assay: Cytotoxicity against human Jurkat cells at 55 uM after 22 hrs by MTT assay; assay type: cell-based
Jurkat [4] = assay: Inhibition of TNF-alpha-induced NFkappaB activation in human Jurkat cells at 30 to 55 uM after 24 hrs by electrophoretic mobility shift assay; assay type: cell-based
Summary of the method: (§2)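 Jurkat T cells (3 × 10⁵ cells/mL) in RPMI 1640 with 10% FCS were preincubated 24 h with compound at 10, 20, 30 or 55 µM. They were then stimulated 1 h with rh-TNF-α 2.5 ng/mL. Nuclear extracts were probed with a [γ-³³P]-labelled NF-κB consensus oligonucleotide. Specificity was checked with a 100-fold molar excess of unlabelled oligo. Bands were quantified densitometrically by phosphorimager.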

Jurkat [5] = assay: Inhibition of TNF-alpha-induced NFkappaB activation in human Jurkat cells at 10 to 20 uM after 24 hrs by electrophoretic mobility shift assay; assay type: cell-based; summary of the method: as §2
Jurkat [6] = assay: Inhibition of TNFalpha-induced NF-kappaB activation in human Jurkat cells at 10 to 55 uM after 24 hrs by electrophoretic mobility shift assay; assay type: cell-based; summary of the method: as §2
NIH3T3 [7] = assay: Antimigratory activity against Swiss albino mouse 3T3 cells assessed as increase of cell numbers at 2 ng/ml after 12 hrs by scratch-wound assay; assay type: functional
Summary of the method: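 Swiss 3T3 albino mouse fibroblasts were grown in DMEM with 10% fetal calf serum and penicillin/streptomycin at 37 °C and 5% CO2, and a scratch wound was made in the monolayer. PDGF (2 ng/mL) was incubated for 12 h. Read-out was the % of cells that migrated into and proliferated in the wounded area, relative to a cells-plus-DMSO control. At least triplicate; mean ± SEM.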

NIH3T3 [8] = assay: Antimigratory activity against Swiss albino mouse 3T3 cells assessed as increase of cell numbers at 10 uM after 12 hrs by scratch-wound assay; assay type: functional, cell-based; summary of the method: as §1
NIH3T3 [9] = assay: Antimigratory activity against Swiss albino mouse 3T3 cells assessed as increase of cell numbers at 1 uM after 12 hrs by scratch-wound assay; assay type: functional, cell-based; summary of the method: as §1

Chain of Mitogen-activated protein kinase 14 (Q16539 whole entry): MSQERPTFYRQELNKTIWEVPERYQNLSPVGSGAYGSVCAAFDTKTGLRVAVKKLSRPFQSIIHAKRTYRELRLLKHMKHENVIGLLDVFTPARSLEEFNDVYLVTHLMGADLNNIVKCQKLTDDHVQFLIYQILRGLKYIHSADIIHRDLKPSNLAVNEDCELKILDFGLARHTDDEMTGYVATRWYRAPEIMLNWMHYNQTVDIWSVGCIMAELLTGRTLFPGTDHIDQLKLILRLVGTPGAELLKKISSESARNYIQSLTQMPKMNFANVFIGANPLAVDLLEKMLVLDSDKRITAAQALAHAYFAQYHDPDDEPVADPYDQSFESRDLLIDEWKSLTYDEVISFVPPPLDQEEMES

Compound | IC50 [1] [µM] | Activity (NIH3T3 [2]) | Activity (Jurkat [6]) | other results
COc1cc([C@H]2CC(=O)Oc3cc(O)c4c(c32)O[C@H](c2cc(O)c(OC)c(O)c2)[C@@H](O)C4)ccc1O | 50.8 | Active |  | Activity (Jurkat [3]): 11%; Activity (Jurkat [4]): inactive; Activity (Jurkat [5]): Active
O=C(O[C@@H]1Cc2c(O)cc(O)cc2O[C@@H]1c1cc(O)c(O)c(O)c1)c1cc(O)c(O)c(O)c1 [EPIGALOCATECHIN GALLATE] | 2.21 | Active | Active | Activity (NIH3T3 [7]): 59.5%
COc1c(O)cc([C@H]2Oc3cc(O)cc(O)c3C[C@H]2O)cc1O | 39.2 |  | Active | 
COc1c(O)cc([C@H]2Oc3cc(O)cc(O)c3C[C@H]2OC(=O)c2cc(O)c(O)c(O)c2)cc1O |  | Active | Active | 
COc1cc(/C=C/C(=O)O[C@@H]2Cc3c(O)cc(O)cc3O[C@@H]2c2cc(O)c(O)c(O)c2)ccc1O |  |  | Active | 
O=C(O[C@@H]1Cc2c(O)cc(O)cc2O[C@@H]1c1ccc(O)c(O)c1)c1cc(O)c(O)c(O)c1 [EPICATECHIN GALLATE] | 1.47 |  |  | Activity (NIH3T3 [8]): inactive; Activity (NIH3T3 [9]): Active
COc1c(O)cc([C@H]2Oc3cc(O)cc(O)c3C[C@@H]2O)cc1O |  | Active | Active | 
COc1ccc([C@H]2Oc3cc(O)cc(O)c3C[C@H]2OC(=O)c2cc(O)c(O)c(O)c2)cc1O |  |  |  | Activity (NIH3T3 [8]): inactive; Activity (NIH3T3 [9]): Active
